Measured values published in ChEMBL document CHEMBL3526065, “Metabolism of [6]-shogaol in mice and in cancer cells” (Drug Metab Dispos, 2012).
Each block holds one compound with its values, some of them ahead of it.

How the values were obtained:
[1] = Drug metabolism in human HCT116 cells assessed as retention time treated with 10 uM [6]-shogaol after 24 hrs by HPLC-ECD analysis; format: ADME, cell-based; settings: hct-116, 24 h
Summary of the method: (§1)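 Cells (1.0 × 10⁶) attached 24 h in six-well plates, then exposed to 10 μM final in McCoy's 5A with 10% FBS. Extracted with equal volume acetonitrile, diluted 5-fold, analysed by HPLC with electrochemical detection.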

[2] = Drug level in C57BL/6J mouse feces treated with [6]-shogaol at 200 mg/kg, po by HPLC-ECD analysis relative to control; format: ADME, organism-based; design: dose 200 mg/kg, route oral; settings: in vivo
Summary of the method: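 Female C57BL/6J mice gavaged once with 200 mg/kg in corn oil, or corn oil alone (n = 5 each). 24-h feces collected in metabolic cages. Feces extracted by sonication 90 min in MeOH/H2O (50/50) + 0.1% acetic acid, centrifuged, diluted fivefold. Analysed by HPLC with electrochemical array detection (Gemini C18, phosphate/acetonitrile/THF gradient), compared against vehicle controls.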

HT-29 = assay: Drug level in human HT-29 cells treated with 10 uM [6]-shogaol by HPLC-ECD analysis; format: ADME, cell-based; summary of the method: as §1
[3] = Drug level in mouse CL-13 cells treated with 10 uM [6]-shogaol after 24 hrs by HPLC-ECD analysis; format: ADME, cell-based; settings: cl-13, 24 h; summary of the method: as §1
NCI-H1299 [4] = assay: Induction of apoptosis in human H1299 cells assessed as apoptotic cells at 80 uM after 24 hrs by TUNEL assay; format: functional
Summary of the method: (§2)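 HCT-116 or H-1299 cells seeded at 1.0 × 10⁵/well, after 24 h exposed for 24 h to compound (10–80 μM) or DMSO control. Cells were proteinase K-pretreated, formaldehyde-fixed, and slide-mounted for peroxidase TUNEL staining. Ten fields per slide counted at 400×; brown-nucleus cells given as percentage of total cells; mean ± S.E., n = 10.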

[5] = Drug level in human HCT116 cells treated with 10 uM [6]-shogaol after 24 hrs by HPLC-ECD analysis; format: ADME, cell-based; settings: hct-116, 24 h; summary of the method: as §1
[6] = Drug level in mouse CL-13 cells treated with 10 uM [6]-shogaol by HPLC-ECD analysis; format: ADME, cell-based; summary of the method: as §1
HCT-116 [7] = assay: Induction of apoptosis in human HCT116 cells assessed as apoptotic cells at 80 uM after 24 hrs by TUNEL assay; format: functional; summary of the method: as §2
NCI-H1299 [8] = assay: Induction of apoptosis in human H1299 cells assessed as apoptotic cells at 40 uM after 24 hrs by TUNEL assay; format: functional; summary of the method: as §2
[9] = Drug level in human H1299 cells treated with 10 uM [6]-shogaol after 24 hrs by HPLC-ECD analysis; format: ADME, cell-based; settings: nci-h1299, 24 h; summary of the method: as §1
[10] = Cytotoxicity against human HCT116 cells assessed as growth inhibition after 24 hrs by MTT assay; format: functional, cell-based; settings: HCT-116, 24 h
Summary of the method: (§3)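 Cells seeded at 3000/well, attached 24 h at 37°C, then exposed to test agents (0–80 μM, 0.1% DMSO final) for 24 h in McCoy's 5A with 10% FBS. Medium replaced with 2.41 mM MTT for 3 h at 37°C; formazan dissolved in DMSO, absorbance 550 nm. Viability as percentage of DMSO control; mean ± S.D., n = 6.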

[11] = Cytotoxicity against human H1299 cells assessed as growth inhibition after 24 hrs by MTT assay; format: functional, cell-based; settings: NCI-H1299, 24 h; summary of the method: as §3
HCT-116 [12] = assay: Induction of apoptosis in human HCT116 cells assessed as apoptotic cells at 40 uM after 24 hrs by TUNEL assay; format: functional; summary of the method: as §2

Retention_time [1]: 14.5 min
Structure (SMILES): CCCCCC(CC(=O)CCc1ccc(O)c(OC)c1)SC[C@H](NC(=O)CC[C@H](N)C(=O)O)C(=O)NCC(=O)O (stereo not given in full)

Drug excretion [2]: metabolite_detected
Structure (SMILES): CCCCCC(CC(=O)CCc1ccc(O)c(OC)c1)OC (stereo not given)

Drug metabolism (HT-29): metabolite_detected | Drug excretion [2]: metabolite_detected | Drug metabolism [3]: metabolite_detected | Drug metabolism [5]: metabolite_detected | Drug metabolism [6]: metabolite_detected | Drug metabolism [9]: metabolite_detected
Structure (SMILES): CCCCCCCC(O)CCc1ccc(O)c(OC)c1 (stereo not given)
Activity (NCI-H1299 [4]): 15.4% | Activity (HCT-116 [7]): 16.9% | Activity (NCI-H1299 [8]): 7.4% | IC50 [10]: 82.2 µM | IC50 [11]: 77.7 µM | Activity (HCT-116 [12]): 9.6%

Drug excretion [2]: metabolite_detected
Structure (SMILES): CCCCCCCC(=O)CCc1ccc(O)c(O)c1
